According to article PMC3748591 (Bioorganic & medicinal chemistry, 2011):

How the values were obtained:
mouse SphK2 = molecular target: T1, mouse SphK2 (Mus musculus, UniProt Q9JIA7); experiment: Sphingosine kinase assay, in vitro inhibition of SphK2; type: biochemical; settings: initial screen at 100 μM inhibitor
T1 sequence (Q9JIA7 1-617): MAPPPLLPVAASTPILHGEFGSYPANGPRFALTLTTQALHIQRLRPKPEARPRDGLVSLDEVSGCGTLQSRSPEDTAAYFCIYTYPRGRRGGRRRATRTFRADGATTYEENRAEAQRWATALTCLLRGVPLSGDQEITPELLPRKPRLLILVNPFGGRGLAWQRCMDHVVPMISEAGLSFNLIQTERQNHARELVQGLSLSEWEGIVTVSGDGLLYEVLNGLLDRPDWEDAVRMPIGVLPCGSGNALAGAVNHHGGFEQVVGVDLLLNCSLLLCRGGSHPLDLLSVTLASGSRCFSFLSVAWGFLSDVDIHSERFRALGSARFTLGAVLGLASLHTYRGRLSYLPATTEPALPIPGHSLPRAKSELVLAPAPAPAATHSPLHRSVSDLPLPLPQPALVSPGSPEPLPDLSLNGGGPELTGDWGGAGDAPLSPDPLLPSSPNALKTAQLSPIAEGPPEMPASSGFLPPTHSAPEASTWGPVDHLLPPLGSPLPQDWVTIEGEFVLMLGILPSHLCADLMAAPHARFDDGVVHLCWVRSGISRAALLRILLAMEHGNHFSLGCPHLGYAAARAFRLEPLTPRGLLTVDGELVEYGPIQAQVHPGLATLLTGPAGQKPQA

Human SphK1 = Human SphK1 (Homo sapiens, UniProt Q9NYA1); experiment: Sphingosine kinase assay, in vitro inhibition of SphK1; type: biochemical; settings: initial screen at 100 μM inhibitor
Sequence of Human SphK1 (Q9NYA1 whole entry): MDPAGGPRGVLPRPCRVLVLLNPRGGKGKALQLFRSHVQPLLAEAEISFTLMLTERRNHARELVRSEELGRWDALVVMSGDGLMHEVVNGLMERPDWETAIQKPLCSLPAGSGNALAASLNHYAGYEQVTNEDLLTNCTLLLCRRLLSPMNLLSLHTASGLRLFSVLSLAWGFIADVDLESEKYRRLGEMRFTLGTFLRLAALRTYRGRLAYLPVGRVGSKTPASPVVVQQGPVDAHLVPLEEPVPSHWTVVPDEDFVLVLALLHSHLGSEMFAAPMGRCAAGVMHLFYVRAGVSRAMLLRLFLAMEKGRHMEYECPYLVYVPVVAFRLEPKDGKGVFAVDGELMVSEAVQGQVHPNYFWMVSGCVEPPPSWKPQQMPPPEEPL

[1] = tested on: Akt and ERK phosphorylation; experiment: Akt/ERK phosphorylation in U937 cells; type: cell-based, human; settings: different concentrations, 16 h (legend: 24 h), Western blot
Procedure, shortened: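 U937 cells pretreated with test compound at a range of concentrations for 24 h (legend; the methods say times "usually 2 h"). Cells were washed in PBS, Dounce-lysed, and equal protein run on 10% SDS–PAGE, then transferred to nitrocellulose. Blots were blocked in 5% milk/TBS pH 7.4 with 0.1% Tween 20, probed 1 h with anti-ERK, p-ERK, Akt, p-Akt and β-actin (1:1000), then HRP anti-IgG (1:2000), with chemiluminescent detection. PD098059 (10 μM) served as ERK positive control.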

U937 cells = experiment: S1P levels in U937 cells; type: cell-based, human; settings: LC/MS, data not shown
SphK2 = molecular target: T2, SphK2 (Homo sapiens, UniProt Q9NRA0); experiment: FTY720 phosphorylation in intact U937 cells; type: cell-based; settings: U937 cells exposed to FTY720 and 10 μM inhibitor, 2 h; cell pellet, LC/MS
T2 sequence (Q9NRA0 1-654): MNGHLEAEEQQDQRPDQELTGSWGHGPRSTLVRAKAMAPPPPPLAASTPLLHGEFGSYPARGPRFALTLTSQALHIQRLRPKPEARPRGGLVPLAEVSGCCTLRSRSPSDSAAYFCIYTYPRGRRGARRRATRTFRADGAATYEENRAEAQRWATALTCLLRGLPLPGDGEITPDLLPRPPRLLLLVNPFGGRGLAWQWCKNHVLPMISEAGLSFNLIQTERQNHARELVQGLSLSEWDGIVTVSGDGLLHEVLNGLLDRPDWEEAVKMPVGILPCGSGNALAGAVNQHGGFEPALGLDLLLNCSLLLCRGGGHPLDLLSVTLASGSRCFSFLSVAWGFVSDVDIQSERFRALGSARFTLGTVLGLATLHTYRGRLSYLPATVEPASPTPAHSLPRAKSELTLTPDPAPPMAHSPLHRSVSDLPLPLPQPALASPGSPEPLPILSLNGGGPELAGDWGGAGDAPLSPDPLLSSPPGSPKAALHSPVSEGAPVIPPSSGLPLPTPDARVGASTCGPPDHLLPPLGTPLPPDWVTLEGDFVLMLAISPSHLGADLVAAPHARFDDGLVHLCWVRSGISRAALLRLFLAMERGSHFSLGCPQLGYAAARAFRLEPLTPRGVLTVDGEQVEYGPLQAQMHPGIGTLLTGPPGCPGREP
Procedure, shortened: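 Cultured U937 cells were given exogenous FTY720 plus 10 μM test compound for 2 h, then pelleted by centrifugation. Pellet FTY720 and FTY720-P were measured by LC/ESI-MS/MS: C18 reverse phase, water/methanol/formic acid gradient, 1 mL/min. MRM was 308.4→255.1 and 388.4→255.1, with C17S1P and C17-sphingosine as internal standards, quantified by peak area. Results are moles per million cells, means ± SD of three independent experiments, unpaired two-tailed t-test.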

| inhibition of SphK2, result in words (mouse SphK2) | inhibition of SphK1, result in words (Human SphK1) | accumulation of FTY720 in cells (SphK2) | production of FTY720-P (SphK2) | Compound | Akt phosphorylation [1] | ERK phosphorylation [1] | S1P levels (U937 cells) |
| --- | --- | --- | --- | --- | --- | --- | --- |
| did not cross the 50% threshold | inactive against SphK1 |  |  | CCCCCCCCc1ccc(C2CCC(=CC(=O)OC)CC2)cc1 (centres unmarked) [Compound 5, Methyl 2-(4-(4-octylphenyl)cyclohexylidene)acetate] |  |  |  |
| did not cross the 50% threshold | inactive against SphK1 |  |  | CCCCCCCCc1ccc(C2CCC(=CCO)CC2)cc1 (centres unmarked) [Compound 6, 2-(4-(4-Octylphenyl)cyclohexylidene)ethanol] |  |  |  |
| did not cross the 50% threshold | inactive against SphK1 |  |  | CCCCCCCCc1ccc(C2CCC(O)(C[N+](=O)[O-])CC2)cc1 (centres unmarked) [Compound 7, 1-(Nitromethyl)-4-(4-octylphenyl)cyclohexanol] |  |  |  |
| did not cross the 50% threshold | inactive against SphK1 |  |  | CCCCCCCCc1ccc(C2CCC(=NO)CC2)cc1 (centres unmarked) [Compound 8, 4-(4-Octylphenyl)cyclohexanone oxime] |  |  |  |
| did not cross the 50% threshold | inactive against SphK1 |  |  | CCCCCCCCc1ccc([C@H]2CC[C@H](O)CC2)cc1 [Compound 9, (1r,4r)-4-(4-Octylphenyl)cyclohexanol] |  |  |  |
|  |  | exaggerated the accumulation | significantly suppressed | CCCCCCCCc1ccc([C@H]2CC[C@H]([N+](C)(C)C)CC2)cc1.[I-] [trans-12a, (1r,4r)-N,N,N-trimethyl-4-(4-octylphenyl)cyclohexanaminium iodide] | dose-dependent decrease | quantitatively inhibited | no change |
|  |  | exaggerated the accumulation | significantly suppressed | CCCCCCCCc1ccc([C@H]2CC[C@H]([N+](C)(C)CCC)CC2)cc1.[I-] [trans-12b, (1r,4r)-N,N-Dimethyl-4-(4-octylphenyl)-N-propylcyclohexanaminium iodide] | complete disappearance of p-Akt band | quantitatively inhibited | no change |
